# Assay outcomes: PubChem, NMMLSC
# Arrestin-AP2 inh – human beta-arrestin and AP2 interaction inhibition. inhibition, % at 10 µM. FITC-arrestin peptide / GST-AP2 beads, flow cytometry; AP2 beta2 appendage carries R879A mutation. hit rate 0.31% among 340,000;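 active = inhibition above a set limit, near 3 SD of compounds lacking own fluorescence, cut at about 54% in these data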
#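 System: GST-AP2 R879A bound to glutathione beads, E. coli-expressed. Also added: 50 nM FITC-arrestin peptide. Schedule: compound with beads 12 min RT, then probe 1 h RT. Signal: bead flow cytometry, FITC channel. Read-out basis: percent response.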
# MEKK2 WT-MEK5 – raises or lowers MEK5 binding to wildtype human MEKK2 PB1 domain. Q9Y2U5. bead flow cytometry, Alexa488-MEK5 binding to MEKK2 WT; actives lie on both sides. binding response (% of control), % at 10 µM. hit rate 1.1% among 290,000. AID 1531; in the data active = binding response below about 67% or above about 130%
# MEKK2mut PB1 HTS – signal of MEK5 binding to mutant human MEKK2 PB1 domain. bead flow cytometry, Alexa488-MEK5 binding to MEKK2 mutant. percent response, % at 10 µM. hit rate 0.35% among 290,000. AID 1530; in the data active = percent response above about 24%, passing the limit was not always enough
# MEKK3 PB1 HTS – MEKK3-MEK5 PB1 interaction, increase or decrease. bead-based flow cytometry, Alexa488-MEK5 binding to MEKK3; actives lie on both sides; 0 = blocked by unlabeled MEK5, 100 = vehicle. binding response (% of control), % at 10 µM. hit rate 1.4% among 290,000. AID 1529;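 active = binding response more than 3 SD above or below the average of its plate-row segment, actives on both sides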;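 note: Alexa488 bead fluorescence after subtracting the streptavidin-only scavenger bead signal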
# Target sequence (Q99759 whole entry, looked up): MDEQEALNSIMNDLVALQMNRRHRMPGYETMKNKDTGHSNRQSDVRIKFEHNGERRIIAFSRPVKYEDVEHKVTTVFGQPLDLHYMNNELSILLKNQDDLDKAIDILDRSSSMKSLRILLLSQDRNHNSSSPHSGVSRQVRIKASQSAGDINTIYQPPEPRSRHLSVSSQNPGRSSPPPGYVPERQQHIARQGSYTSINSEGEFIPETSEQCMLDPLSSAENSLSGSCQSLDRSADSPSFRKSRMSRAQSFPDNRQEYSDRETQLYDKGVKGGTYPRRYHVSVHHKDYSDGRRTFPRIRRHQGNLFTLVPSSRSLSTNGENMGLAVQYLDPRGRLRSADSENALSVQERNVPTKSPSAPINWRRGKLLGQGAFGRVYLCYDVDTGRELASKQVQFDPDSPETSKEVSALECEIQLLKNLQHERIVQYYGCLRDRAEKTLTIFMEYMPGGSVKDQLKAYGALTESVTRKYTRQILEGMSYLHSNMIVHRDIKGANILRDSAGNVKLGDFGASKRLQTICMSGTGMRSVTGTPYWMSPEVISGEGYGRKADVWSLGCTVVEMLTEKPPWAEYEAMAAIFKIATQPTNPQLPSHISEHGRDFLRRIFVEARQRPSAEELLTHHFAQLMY
# MEKK2wt confirm – raises or lowers MEK5 binding to wildtype human MEKK2, retest | shares compounds with MEKK3 PB1 HTS | bead flow cytometry, Alexa488-MEK5 binding to MEKK2 WT; actives lie on both sides | binding response (% of control), % at 10 µM | hit rate 2.4% among 5,900; in the data active = binding response below about 16% or above about 210%; inactive = in between
# MEKK2mut-MEK5 – signal of MEK5 binding to mutant human MEKK2, retest; shares compounds with MEKK3 PB1 HTS; bead flow cytometry, Alexa488-MEK5 binding to MEKK2 mutant; percent response, % at 10 µM; hit rate 2% among 5,900; AID 1893; in the data active = percent response mostly above about 71%, no sharp cut-off; inactive = mostly below about 38%;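 note: higher means compound restores mutant binding toward wildtype level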
# MEKK3 confirm – confirmation of inhibitors of MEK5 binding to human MEKK3. shares compounds with MEKK3 PB1 HTS. bead flow cytometry, Alexa488-MEK5 binding to MEKK3; active compounds read low. binding response (% of control), % at 10 µM. hit rate 1.8% among 5,900;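 active = binding response below 72% of control, or above a set upper limit, though filed actives all read lower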;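 note: lower values mean stronger disruption of MEK5 binding to MEKK3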
# Hits are given with their value; – = inactive; · = not tested or not shown; [ ] = remark or other dose. Rows were chosen to be rich in hits. Some 2.3% of all compounds tested hit in one or more screens of this group.
SMILES,Arrestin-AP2 inh,MEKK2 WT-MEK5,MEKK2mut PB1 HTS,MEKK3 PB1 HTS,MEKK2wt confirm,MEKK2mut-MEK5,MEKK3 confirm
COC(=O)C1C2CC(=O)C(C2)C1C(=O)OC (stereo not given),–,·,·,·,·,·,·
O=C(O)CCCNc1c(C(=O)Nc2ccc(Cl)cc2)cc([N+](=O)[O-])cc1[N+](=O)[O-],–,–,–,135.0,–,–,–
CC(=O)Nc1ccc(S(=O)(=O)Nc2cccc(NC(=O)c3ccco3)c2)cc1,–,–,–,45[inhibitor],–,–,–
CC(=O)Nc1ccc(S(=O)(=O)NC(C)CCc2ccccc2)cc1 (stereo not given),–,–,–,–,·,·,·
C=CCNC(=S)Nc1ccccc1,–,–,–,79.0[inhibitor],–,–,–
COc1ccc2c(c1)CC=C1C2CCC2(C)C(=O)C(=NO)CC12 (stereo not given),–,·,·,·,·,·,·
CC(C)[C@H](NC(N)=O)C(=O)Nc1cccc([N+](=O)[O-])c1,–,–,–,143.0,–,–,–
CCN1CCN(c2cc(C)c3cc(NC(=S)N4CCN(c5ccccc5F)CC4)ccc3n2)CC1,–,148.0,–,–,–,–,–
OC1(c2ccc(Cl)cc2)CCN(Cc2c[nH]c3ccccc23)CC1,–,151,–,–,–,–,–
COc1ccc(C(=O)N[C@H](C(=O)N2CCN(c3ccccc3F)CC2)C(C)C)cc1,–,·,·,·,·,·,·
CC(=O)C[C@H](O)CC(=O)[C@H]1OC(=O)CCCCCCc2ccccc21,–,·,·,·,·,·,·
O=C1NC(=O)C2(CCCCC2C2CCCCC2)N1 (stereo not given),–,·,·,·,·,·,·
O=C(Nc1nc(-c2ccc(F)cc2)cs1)c1ccc(N2C(=O)CCC2=O)cc1,–,–,–,74[inhibitor],–,–,–
CCCn1nnc(NC(=O)c2sc3ccccc3c2Cl)n1,–,–,–,74.0[inhibitor],–,–,–
COc1cc2c(cc1OC)CN(C(=O)c1cc(S(=O)(=O)N3CCOCC3)c(Cl)cc1Cl)CC2,–,–,–,–,·,·,·
Cn1c(=O)c2c(nc3n2CC(O)CN3c2ccc(O)cc2)n(C)c1=O (stereo not given),–,–,–,–,·,·,·
O=C(Nc1ccccc1C(=O)NCCCn1ccnc1)c1ccccc1,–,–,–,–,·,·,·
COc1ccccc1NC(=O)CSc1ccc(-c2ccc(-n3cccn3)cc2)nn1,–,·,·,·,·,·,·
Cc1cc(C2=NNC(=NCCc3ccccc3)SC2)c(C)n1CC1CCCO1 (stereo not given),–,150.0,–,–,–,–,–
Nc1ccc2c(c1)N1CCN=C1S2,–,–,–,–,·,·,·
COc1cccc(/C=N/NC(=O)CCc2c(C)n[nH]c2C)c1O,–,–,–,–,·,·,·
O=C1CCCc2c1sc1nc3n(c(=O)c21)CCCCC3,–,139.0,–,–,–,–,–
C=CCOc1ccc(-c2n[nH]c(=S)o2)cc1,–,–,–,131,–,–,–
O=C(c1ccc(=O)[nH]n1)N1CCc2ccccc2C1,–,–,–,–,·,·,·
CCN1CCN(C(c2nnnn2Cc2ccc3c(c2)OCO3)C(C)C)CC1 (stereo not given),–,–,–,–,·,·,·
SMILES,Arrestin-AP2 inh,MEKK2 WT-MEK5,MEKK2mut PB1 HTS,MEKK3 PB1 HTS,MEKK2wt confirm,MEKK2mut-MEK5,MEKK3 confirm
Cc1ccc2[nH]c(=O)c(CN(Cc3cccnc3)Cc3nnnn3CCN3CCOCC3)cc2c1,–,2.0[inhibitor],–,2.0[inhibitor],–,–,–
Cc1noc(NC(=O)c2cccc(Cl)c2Cl)c1C#N,–,–,–,73.0[inhibitor],–,–,–
c1cc(Nc2ncnc3sccc23)cc(-c2nnc3n2CCCCC3)c1,–,-1.0[inhibitor],–,-1.0[inhibitor],–,–,–
Cc1onc(-c2ccccc2)c1C(=O)OCC(=O)Nc1cc(S(=O)(=O)N2CCOCC2)ccc1Cl,–,–,–,–,·,·,·
CCOC(=O)CN(C#N)c1nc(C)cc(C)n1,–,–,–,–,·,·,·
CCN(CC)c1ccc(C=Nc2cccnc2Cl)c(O)c1,–,66.0[inhibitor],–,–,–,–,–
Cc1cc2cc(CN(Cc3nnnn3C3CCCCC3)CC3CCCO3)c(=O)[nH]c2cc1C (stereo not given),–,–,–,–,·,·,·
